ChEMBL document CHEMBL2150980 (Eur J Med Chem, 2012)

Columns and labels:
[1] = molecular target: T1, Alpha-1A adrenergic receptor (Homo sapiens, UniProt P35348); experiment: Displacement of [3H]prazosin from human cloned alpha1A adrenoceptor expressed in CHO cell membranes after 30 mins by liquid scintillation counter
T1 sequence (P35348 whole entry): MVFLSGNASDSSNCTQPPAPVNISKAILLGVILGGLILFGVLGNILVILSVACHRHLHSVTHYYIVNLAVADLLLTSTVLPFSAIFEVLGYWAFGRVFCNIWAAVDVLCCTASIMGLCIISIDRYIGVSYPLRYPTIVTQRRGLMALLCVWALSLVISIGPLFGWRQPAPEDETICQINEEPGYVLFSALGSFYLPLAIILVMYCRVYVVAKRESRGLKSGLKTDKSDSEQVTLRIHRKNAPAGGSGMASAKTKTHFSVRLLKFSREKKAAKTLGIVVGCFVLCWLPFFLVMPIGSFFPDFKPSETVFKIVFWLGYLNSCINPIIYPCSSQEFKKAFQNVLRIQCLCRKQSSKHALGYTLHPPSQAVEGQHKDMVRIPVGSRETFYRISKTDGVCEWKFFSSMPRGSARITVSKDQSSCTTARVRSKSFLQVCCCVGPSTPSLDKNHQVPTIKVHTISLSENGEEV
In short: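 Membranes incubated 30 min at 25 °C with 0.5 nM [3H]-prazosin ± compound (0.3–1000 nM) in 50 mM buffer, pH 7.7, containing pargyline and 0.1% ascorbic acid. Unlabelled prazosin defined nonspecific binding. GF/B filtration, scintillation counting.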

[2] = molecular target: T2, 5-hydroxytryptamine receptor 1A (Rattus norvegicus, UniProt P19327); experiment: Displacement of [3H]-8-OH-DPAT from 5-HT1A receptor in rat hippocampal membranes after 30 mins by liquid scintillation counting; assay type: cell membranes, Hippocampus, Membrane
T2 sequence (P19327 whole entry): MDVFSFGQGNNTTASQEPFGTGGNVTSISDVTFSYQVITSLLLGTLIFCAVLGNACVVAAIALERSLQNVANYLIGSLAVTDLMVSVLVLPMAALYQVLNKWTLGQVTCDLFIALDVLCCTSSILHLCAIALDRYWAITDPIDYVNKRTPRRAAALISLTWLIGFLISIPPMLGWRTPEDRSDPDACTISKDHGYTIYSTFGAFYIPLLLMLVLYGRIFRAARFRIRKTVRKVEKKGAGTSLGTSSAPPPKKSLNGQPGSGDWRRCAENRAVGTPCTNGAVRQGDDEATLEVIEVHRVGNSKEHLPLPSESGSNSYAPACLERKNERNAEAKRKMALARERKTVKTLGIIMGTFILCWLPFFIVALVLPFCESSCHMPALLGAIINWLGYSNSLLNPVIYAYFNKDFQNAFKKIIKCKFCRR
In short: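 Crude rat hippocampal membranes in Tris-HCl 50 mM, pH 7.7, with pargyline and 4 mM CaCl2. […] Stopped by GF/B filtration, then scintillation counting. Ki from IC50 via Cheng–Prusoff; ≥3 experiments in triplicate.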

[3] = molecular target: T3, Alpha-1D adrenergic receptor (Homo sapiens, UniProt P25100); experiment: Displacement of [3H]prazosin from human cloned alpha1D adrenoceptor expressed in CHO cell membranes after 30 mins by liquid scintillation counter
T3 sequence (P25100 whole entry): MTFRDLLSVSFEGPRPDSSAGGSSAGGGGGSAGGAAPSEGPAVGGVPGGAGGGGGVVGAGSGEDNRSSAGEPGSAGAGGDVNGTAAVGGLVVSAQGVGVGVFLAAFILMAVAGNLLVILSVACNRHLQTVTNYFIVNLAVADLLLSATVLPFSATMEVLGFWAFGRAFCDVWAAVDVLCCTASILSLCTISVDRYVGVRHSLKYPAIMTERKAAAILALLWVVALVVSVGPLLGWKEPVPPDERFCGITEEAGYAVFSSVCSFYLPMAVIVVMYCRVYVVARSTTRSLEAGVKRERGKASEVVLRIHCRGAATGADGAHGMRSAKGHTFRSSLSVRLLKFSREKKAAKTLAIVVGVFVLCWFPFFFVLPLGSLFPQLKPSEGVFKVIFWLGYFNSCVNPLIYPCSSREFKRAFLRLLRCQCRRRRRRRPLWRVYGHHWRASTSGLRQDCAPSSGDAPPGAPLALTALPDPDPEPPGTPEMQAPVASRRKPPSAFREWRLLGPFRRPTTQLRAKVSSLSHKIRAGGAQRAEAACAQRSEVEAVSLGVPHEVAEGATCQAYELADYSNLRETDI

[4] = molecular target: T4, Alpha-1B adrenergic receptor (Homo sapiens, UniProt P35368); experiment: Displacement of [3H]prazosin from human cloned alpha1B adrenoceptor expressed in CHO cell membranes after 30 mins by liquid scintillation counter
T4 sequence (P35368 whole entry): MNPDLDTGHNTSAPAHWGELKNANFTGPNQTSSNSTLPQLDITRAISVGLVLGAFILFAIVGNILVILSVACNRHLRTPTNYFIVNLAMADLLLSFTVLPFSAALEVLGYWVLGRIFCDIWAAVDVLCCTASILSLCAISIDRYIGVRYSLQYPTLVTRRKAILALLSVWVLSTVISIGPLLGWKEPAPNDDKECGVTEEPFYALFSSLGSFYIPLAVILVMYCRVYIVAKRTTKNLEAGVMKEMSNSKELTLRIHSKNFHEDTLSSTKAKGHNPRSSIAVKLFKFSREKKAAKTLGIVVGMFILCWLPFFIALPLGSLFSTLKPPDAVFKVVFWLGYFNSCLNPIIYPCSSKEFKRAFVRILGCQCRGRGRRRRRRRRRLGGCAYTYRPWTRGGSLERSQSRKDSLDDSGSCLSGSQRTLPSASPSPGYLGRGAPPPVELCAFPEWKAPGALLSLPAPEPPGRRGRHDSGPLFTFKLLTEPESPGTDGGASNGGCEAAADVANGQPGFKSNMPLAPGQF

[5] = molecular target: T5, Alpha-1A adrenergic receptor (Cavia porcellus) (UniProt Q9WU25); experiment: Inverse agonist activity at alpha1A adrenoceptor in guinea pig thoracic aorta assessed as inhibition of ca2+-induced IRT at 10 nM after 30 mins; assay type: functional, tissue-based
T5 sequence (whole entry): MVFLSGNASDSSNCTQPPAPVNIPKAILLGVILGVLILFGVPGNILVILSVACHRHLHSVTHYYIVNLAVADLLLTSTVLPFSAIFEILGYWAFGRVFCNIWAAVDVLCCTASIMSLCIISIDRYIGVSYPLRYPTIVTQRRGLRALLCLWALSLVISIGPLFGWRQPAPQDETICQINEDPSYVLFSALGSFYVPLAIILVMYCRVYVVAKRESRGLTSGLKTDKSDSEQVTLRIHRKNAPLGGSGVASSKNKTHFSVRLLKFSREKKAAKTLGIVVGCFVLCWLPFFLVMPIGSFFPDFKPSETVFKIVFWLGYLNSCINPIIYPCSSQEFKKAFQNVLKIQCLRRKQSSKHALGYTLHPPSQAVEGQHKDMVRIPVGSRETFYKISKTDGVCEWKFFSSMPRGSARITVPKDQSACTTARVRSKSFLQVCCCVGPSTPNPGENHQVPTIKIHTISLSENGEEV
In short: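 Tissue in Krebs equilibrated 1 h at 1 g, then given a single (−)-noradrenaline dose. Washed 1 h in Ca2+-free Krebs with 0.1 mM EDTA, with agonist reapplied until no contraction (internal Ca2+ stores depleted). Antagonist 10 nM for 30 min, then Ca2+ 1.8 mM added. Result is % decrease versus IRT without any agent; mean ± SE, 4–7 experiments.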

[6] = molecular target: T6, Adrenergic receptor alpha-2 (Rattus norvegicus, UniProt P22086+P19328+P22909); experiment: Antagonist activity at alpha2 adrenoceptor in Sprague-Dawley rat prostatic vas deferens assessed as suppression of clonidine-mediated inhibition of twitch response after 30 mins; assay type: functional, tissue-based
T6 sequence (P22086 whole entry): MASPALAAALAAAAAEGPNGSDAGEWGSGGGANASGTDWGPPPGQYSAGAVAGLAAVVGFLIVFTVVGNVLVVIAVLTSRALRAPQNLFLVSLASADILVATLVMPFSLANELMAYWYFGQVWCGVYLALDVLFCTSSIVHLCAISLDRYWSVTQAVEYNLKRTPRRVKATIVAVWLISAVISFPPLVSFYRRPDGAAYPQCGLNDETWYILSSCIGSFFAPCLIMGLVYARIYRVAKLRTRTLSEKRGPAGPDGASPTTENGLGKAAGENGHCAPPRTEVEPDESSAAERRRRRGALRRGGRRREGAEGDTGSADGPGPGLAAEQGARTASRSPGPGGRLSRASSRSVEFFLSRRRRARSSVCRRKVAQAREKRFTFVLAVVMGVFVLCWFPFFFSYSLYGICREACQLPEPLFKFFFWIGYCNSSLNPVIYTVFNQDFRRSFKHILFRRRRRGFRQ
T6 sequence (P19328 whole entry): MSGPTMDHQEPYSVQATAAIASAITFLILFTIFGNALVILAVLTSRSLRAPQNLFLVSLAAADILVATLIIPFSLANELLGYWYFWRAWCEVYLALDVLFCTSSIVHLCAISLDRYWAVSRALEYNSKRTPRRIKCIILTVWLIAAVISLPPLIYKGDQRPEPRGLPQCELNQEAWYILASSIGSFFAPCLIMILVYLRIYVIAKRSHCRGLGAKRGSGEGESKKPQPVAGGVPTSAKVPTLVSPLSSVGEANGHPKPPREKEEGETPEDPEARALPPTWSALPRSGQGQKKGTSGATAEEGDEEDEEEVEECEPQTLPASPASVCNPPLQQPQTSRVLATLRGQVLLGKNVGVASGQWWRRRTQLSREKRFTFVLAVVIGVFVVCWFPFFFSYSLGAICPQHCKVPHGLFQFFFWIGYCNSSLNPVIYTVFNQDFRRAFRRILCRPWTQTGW
T6 sequence (P22909 whole entry): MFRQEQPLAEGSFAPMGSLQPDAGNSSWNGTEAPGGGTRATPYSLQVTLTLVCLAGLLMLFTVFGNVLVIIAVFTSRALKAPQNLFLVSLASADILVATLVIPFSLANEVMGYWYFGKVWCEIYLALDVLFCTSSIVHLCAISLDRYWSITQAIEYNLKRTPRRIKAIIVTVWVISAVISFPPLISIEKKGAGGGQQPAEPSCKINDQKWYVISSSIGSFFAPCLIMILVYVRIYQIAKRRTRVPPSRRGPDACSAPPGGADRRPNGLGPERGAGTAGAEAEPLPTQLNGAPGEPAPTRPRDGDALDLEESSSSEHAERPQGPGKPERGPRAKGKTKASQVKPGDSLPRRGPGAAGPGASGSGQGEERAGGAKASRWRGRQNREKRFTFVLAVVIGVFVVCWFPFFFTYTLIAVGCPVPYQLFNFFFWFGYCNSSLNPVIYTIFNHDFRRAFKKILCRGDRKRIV
In short: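 Prostatic vas deferens segments (1.5–2 cm) in Krebs at 37 °C, field-stimulated at 0.1 Hz with 3 ms square pulses, 20–40 V. Equilibrated 1 h at 0.35 g resting tension.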

COc1cccc(OC)c1OCCNC[C@@H]1COc2cccc(F)c2O1
Ki [1]: 18.2 nM | Ki [2]: 31.6 nM | Ki [3]: 7.41 nM | Ki [4]: 102 nM

COc1cccc(OC)c1OCCNC[C@@H]1COc2cccc(Cl)c2O1
Ki [1]: 5.62 nM | Ki [2]: 17.4 nM | Ki [3]: 3.98 nM | Ki [4]: 33.9 nM

COc1cccc(OC)c1OCCNC[C@@H]1COc2cccc(O)c2O1
Ki [1]: 66.1 nM | Ki [2]: 17.4 nM | Ki [3]: 324 nM | Ki [4]: 398 nM

COc1cccc(OC)c1OCCNC[C@@H]1COc2cccc(OC)c2O1
Ki [1]: 16.6 nM | Ki [2]: 12.9 nM | Ki [3]: 16.6 nM | Ki [4]: 79.4 nM

COc1cccc(OC)c1OCCNC[C@@H]1COc2c(OC)cccc2O1
Ki [1]: 813 nM | Ki [2]: 123 nM | Ki [3]: 263 nM | Ki [4]: 646 nM

COc1cccc(OC)c1OCCNC[C@H]1COc2ccccc2O1.Cl
inhibition [5]: 84% | pA2 [6]: 6.92
